Read-outs that look alike come from different tables or passages of the source.
Experiments:
MDA-MB-468 cells = experiment: Toxicity in MDA-MB-468 cells, MTT assay; type: cell-based
Recombinant human NQO2 = target: T1, Recombinant human NQO2 (Homo sapiens, UniProt P16083); experiment: Inhibition of recombinant NQO2 enzymatic activity; type: biochemical; details: for ΔGexp, experimentally determined binding affinity: derived from IC50 by the Cheng-Prusoff equation; for IC50: 200 μM NRH, DCPIP
T1 sequence (P16083 1-231): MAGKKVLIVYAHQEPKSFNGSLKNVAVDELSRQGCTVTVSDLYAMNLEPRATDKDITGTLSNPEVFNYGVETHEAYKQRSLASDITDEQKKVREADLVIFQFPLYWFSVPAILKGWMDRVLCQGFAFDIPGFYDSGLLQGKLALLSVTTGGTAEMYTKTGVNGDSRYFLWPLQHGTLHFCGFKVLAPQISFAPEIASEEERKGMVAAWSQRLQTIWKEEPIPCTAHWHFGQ

K562 cells = experiment: 96 hour toxicity, XTT assay; type: cell-based; details: read-out: 96 hour Toxicity in Cells IC50, K562
Recombinant human NQO1 = details: previously reported; cited from earlier work
BT474 cells = experiment: CB1954 toxicity in BT474 cells; type: cell-based; details: Homo sapiens
[1] = test system: NFκB in Renal Carcinoma cells; details: cited from earlier work
[2] = test system: NFκB transcriptional activity in MDA-MB-468 cells; experiment: NFκB dual luciferase reporter assay; type: cell-based
Summary of the method: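 MDA-MB-468 cells (7×10^5 per 6 cm plate, 24 h attachment) were transfected with 1 µg/plate Cignal NFκB reporter (6× NFκB element-driven firefly, CMV-Renilla) using Oligofectamine in opti-MEM for 5 h at 37 °C. They were then re-fed with RPMI/10% FCS and reseeded into 96-well plates. Cells were pretreated for 1 h with 100 µM NRH and/or 20 ng/mL TNFα, then given test compound (DMSO ≤0.5% final) for 18 h. Passive lysis, dual-luciferase read-out.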

[3] = read-out: 96 hour Toxicity in Cells IC50, MDA-MB-468, 96 hour exposure
[4] = read-out: IC50 + BSA, presence of 2 μM BSA
[5] = read-out: IC50 – BSA, absence of BSA
[6] = Homo sapiens, MDA-MB-468, read-out: 3hr toxicity (IC50) Inhibitor alone
[7] = IC50 + BSA, presence of 2 μM BSA

Row | ΔGexp, experimentally determined binding affinity (Recombinant human NQO2) [kcal/mol] | IC50 (Recombinant human NQO2; [4]) [µM] | IC50 (Recombinant human NQO2; [5]) [µM] | SMILES | IC50 (MDA-MB-468 cells; [3]) [µM] | IC50 (K562 cells; 96 hour exposure) [µM] | IC50 (K562 cells; Homo sapiens, K562, 96 h) [µM] | also measured
1 | -10.74 | 3 ± 1.21 | 0.02 ± 0.01 | Cc1c2cnccc2c(C)c2c1c1ccccc1n2CCNCc1ccccc1 [NSC164016] | 0.43 ± 0.24 | 0.7 ± 0.29 |  | 
2 | -9.197 | 4.1 ± 1.05 | 0.2 ± 0.01 | Nc1cc2c(cc1[N+](=O)[O-])[nH]c1c(-c3ccccc3)nccc12 [NSC620318] | 22 ± 9.1 | 35 ± 33 |  | 
3 | -8.485 | 9.8 ± 0.92 | 0.66 ± 0.08 | O=C1c2c(c3c4ccccc4[nH]c3c3[nH]c4ccccc4c23)C(=O)N1Cc1ccccc1 [NSC628440] | 4 ± 0.021 | 0.75 ± 0.76 |  | inhibition of NQO1 (Recombinant human NQO1): relatively weak inhibitor
4 |  |  |  | Cc1ccc(NC(=O)c2ccc(CN3CCN(C)CC3)cc2)cc1Nc1nccc(-c2cccnc2)n1 [Imatinib, reference compound] |  |  | 0.68 ± 0.51 | 
5 | -10.07 | 0.2 ± 0.09 | 0.05 ± 0.01 | Cc1c(-c2ccc(C(=N)N)cc2)oc(-c2ccc(C(=N)N)cc2)c1C [NSC305836] | 3.9 ± 2.5 | 5.5 ± 3.6 |  | 
6 |  |  |  | NC(=O)c1cc(N2CC2)c([N+](=O)[O-])cc1[N+](=O)[O-] [CB1954, 5-(-aziridin-1-yl)-2,4-dinitrobenzamide, reference compound] |  |  |  | IC50 (BT474 cells; BT-474, read-out: IC50 of CB1954, absence of NRH): > 1000 µM; IC50 (BT474 cells; BT-474, read-out: IC50 of CB1954, presence of 100μM NRH): 1000 µM; proliferation of MDA-MB-468 cells (MDA-MB-468 cells; 100μM CB1954 plus 100μM NRH, 3 hours): about 25%; IC50 (MDA-MB-468 cells; Homo sapiens, MDA-MB-468, 3 h, read-out: IC50 of CB1954 alone): > 1000 µM
7 |  |  |  | Oc1ccc(/C=C/c2cc(O)cc(O)c2)cc1 [Resveratrol, reference compound] |  |  | 72 ± 5.1 | IC50 (MDA-MB-468 cells; [6]): > 100 µM
8 | -9.197 |  |  | CCN(CC)CCCC(C)Nc1c2ccc(Cl)cc2nc2ccc(OC)cc12 (stereo not drawn) [NSC14229, Quinacrine] |  |  | 4 ± 3.6 | basal and induced activity of NFκB [1]: effectively suppressed; IC50 (Recombinant human NQO2; [7]): 8.5 ± 1.6 µM; IC50 (Recombinant human NQO2; IC50 – BSA, absence of BSA): 0.2 ± 0.05 µM
9 |  |  |  | Nc1c2ccccc2nc2ccccc12 [NSC13000, 9-aminoacridine] |  |  | 1 ± 1.4 | basal and induced activity of NFκB [1]: effectively suppressed; NFκB transcriptional (luciferase) activity ([2]; 0.1μM NSC13000, cells with or without 100μM NRH): reduces the luciferase activity; IC50 (MDA-MB-468 cells; [6]): 23 ± 5.1 µM
10 |  |  |  | NC(=O)C1=CN([C@@H]2O[C@H](CO)[C@@H](O)[C@H]2O)C=CC1 [NRH, N-ribosyl nicotinamide, reference compound] |  |  |  | NFκB activity (luciferase) ([2]; 100μM NRH, without TNFα): stimulates NFκB activity; toxicity of NRH itself (MDA-MB-468 cells; 1μM to 1mM NRH): no toxicity

Row | SMILES | ΔGexp, experimentally determined binding affinity (Recombinant human NQO2) [kcal/mol] | IC50 (Recombinant human NQO2; [4]) [µM] | IC50 (Recombinant human NQO2; [5]) [µM] | IC50 (MDA-MB-468 cells; [3]) [µM] | IC50 (K562 cells; 96 hour exposure) [µM] | IC50 (K562 cells; Homo sapiens, K562, 96 h) [µM] | also measured
11 | Cc1c2ccncc2c(C)c2c1[nH]c1ccccc12 [NSC71795] | -10.07 | 0.24 ± 0.09 | 0.05 ± 0.01 | 0.27 ± 0.2 | 0.73 ± 0.6 |  | 
12 | N=C(N)c1ccc(-c2ccc(-c3ccc(C(=N)N)cc3)o2)cc1 [NSC305831] | -8.513 |  |  |  |  | 27 ± 35 | IC50 (MDA-MB-468 cells; [6]): 114 ± 52 µM; IC50 (Recombinant human NQO2; [7]): 2.8 ± 0.61 µM
